Experimental data taken from paper PMC5774851 (Journal of medicinal chemistry, 2016).

How the values were obtained:
[1] = In situ AFM measurement of L-cystine crystal step velocities; conditions: aqueous 2 mM L-cystine; for V/V0 normalized step velocity @ 15 μM: 15 μM inhibitor; for V/V0 normalized step velocity @ 30 μM: 30 μM inhibitor; for V/V0 normalized step velocity @ 45 μM: 45 μM inhibitor
[2] = Fluorescence assay
[3] = Chemical stability in pH 7.4 phosphate buffered saline at 37 °C by LC-MS; type: physicochemical
Summary of the method: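 Test compound incubated in pH 7.4 phosphate-buffered saline at 37 °C. Loss of parent compound followed over time by LC-MS, and half-life taken from its disappearance.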

[4] = tested on: Slc3a1 knockout male mice; conditions: knockout mouse model of cystinuria, previous study; cited from earlier work
[5] = tested on: Slc3a1 knockout male mice; experiment: In vivo activity in genetic mouse model of cystinuria; conditions: 29.3 μmol/kg daily gavage for 4 weeks
Summary of the method: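 Male Slc3a1 knockout mice in groups of six or seven received test compound at 29.3 μmol/kg by daily oral gavage for 4 weeks. Seven controls got water only. Read-out was the fraction of mice in each group that formed stones.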

[6] = L-cystine diamides in mouse urine after oral dosing; type: in vivo; conditions: mice, daily gavage 29.3 μmol/kg, micromolar concentrations in urine
[7] = cited from earlier work

SMILES | V/V0 normalized step velocity @ 15 μM [1] | V/V0 normalized step velocity @ 30 μM [1] | V/V0 normalized step velocity @ 45 μM [1] | Ratio (improvement in potency over the control CDME) ([2]; EC2x ratio vs CDME) | half-life [3] [days] | Effect on stone size and stone burden [4] | Effect on the number of mice that formed stones [4] | Effectiveness in preventing stone formation [5] | Oral bioavailability (found in urine after oral dosing) [6] | Reported equilibrium concentration of L-cystine [7] [mM] | Concentration of L-cystine in the supernatant in the absence of inhibitor ([2]; water, 25 °C, 72 h)
COC(=O)[C@@H](N)CSSC[C@H](N)C(=O)OC [CDME, L-cystine dimethyl ester, reference compound] | 0.4–0.65 | 0.27–0.54 | 0.21–0.48 | 1.0 | ~0.113 | effective in reducing stone size and stone burden | no effect | – | – | – | –
Cl.Cl.N[C@@H](CSSC[C@H](N)C(=O)N1CCOCC1)C(=O)N1CCOCC1 [Compound 1a, L-Cystine bismorpholide] | 0.44–0.65 | 0.34–0.58 | 0.29–0.53 | – | 19.8 | – | – | ineffective | orally bioavailable | – | –
CN1CCN(C(=O)[C@@H](N)CSSC[C@H](N)C(=O)N2CCN(C)CC2)CC1.Cl.Cl.Cl.Cl [Compound 1b, L-cystine bis(N′-methylpiperazide)] | 0.52–0.66 | 0.32–0.50 | 0.30–0.40 | – | 46.2 | – | – | effective | orally bioavailable | – | –
N[C@@H](CSSC[C@H](N)C(=O)O)C(=O)O [L-cystine] | – | – | – | – | – | – | – | – | – | 0.7 | approximately 1 mM
